From ChEMBL document CHEMBL4130623, “Discovery of Highly Potent Pinanamine-Based Inhibitors against Amantadine- and Oseltamivir-Resistant Influenza A Viruses” (J Med Chem, 2018)
The source made the active and inactive calls.

How the values were obtained:
Influenza A virus [1] = test: Antiviral activity against Influenza A virus (A/Guangzhou/GIRD/07/2009 (H1N1)) infected in MDCK cells assessed as reduction in virus-induced cytopathic effect after 48 hrs by microscopic analysis; format: functional, organism-based
Procedure, shortened: (§1)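 MDCK monolayers (5×10^4 cells/well, grown 24 h) were rinsed twice, infected with 100 TCID50 virus for 2 h at 37 °C in 5% CO2, and the inoculum was removed. Two-fold serial compound dilutions in DMEM with 1.5 µg/mL trypsin were added and incubated 48 h at 34 °C. CPE percentage was scored by microscope and EC50 fitted by non-linear regression.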

Influenza A virus [2] = test: Antiviral activity against Influenza A virus (A/WSN/33) by CCK-8 reagent based assay; format: functional, organism-based; conditions: A/WSN/1933(H1N1)
Influenza A virus [3] = test: Antiviral activity against Influenza A virus (A/HK/68) by CCK-8 reagent based assay; format: functional, organism-based
[4] = Cytotoxicity against MDCK cells assessed as change in cell morphology after 48 hrs by microscopic analysis; format: cell-based, Canis lupus familiaris; conditions: dog
Procedure, shortened: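 MDCK monolayers (5×10^4 cells/well, 24 h) were rinsed twice with PBS and exposed to two-fold serial compound dilutions in DMEM for 48 h. Wells were examined by microscope. The concentration giving minimal change in cell morphology was taken as the minimum cytotoxic concentration (MCC).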

Influenza A virus [5] = test: Antiviral activity against Influenza A virus (A/WSN/33 (H1N1)) infected in MDCK cells assessed as reduction in virus-induced cytopathic effect after 48 hrs by microscopic analysis; format: functional, organism-based; conditions: A/WSN/1933(H1N1); procedure, shortened: as §1
Influenza A virus [6] = test: Antiviral activity against Influenza A virus (A/PR/8/34 (H1N1)) infected in MDCK cells assessed as reduction in virus-induced cytopathic effect after 48 hrs by microscopic analysis; format: functional, organism-based; conditions: A/Puerto Rico/8/1934(H1N1); procedure, shortened: as §1
Influenza A virus [7] = test: Antiviral activity against Influenza A virus (A/HK/68(H3N2)) infected in MDCK cells assessed as reduction in virus-induced cytopathic effect after 48 hrs by microscopic analysis; format: functional, organism-based; procedure, shortened: as §1
H3N2 subtype = test: Antiviral activity against Influenza A virus (A/Aichi/2/68 (H3N2)) infected in MDCK cells assessed as reduction in virus-induced cytopathic effect after 48 hrs by microscopic analysis; format: functional, organism-based; conditions: A/Aichi/2/1968(H3N2); procedure, shortened: as §1
Influenza A virus [8] = test: Antiviral activity against Influenza A virus (A/duck/Guangdong/1/1996 (H7N3)) infected in MDCK cells assessed as reduction in virus-induced cytopathic effect after 48 hrs by microscopic analysis; format: functional, organism-based; procedure, shortened: as §1
Influenza A virus [9] = test: Antiviral activity against Influenza A virus (A/duck/HK/Y280/97 (H9N2)) infected in MDCK cells assessed as reduction in virus-induced cytopathic effect after 48 hrs by microscopic analysis; format: functional, organism-based; procedure, shortened: as §1
Influenza A virus [10] = test: Antiviral activity against Influenza A virus (A/California/07/2009(H1N1)) infected in human A549 cells assessed as reduction in plaque area after 3 days post infection by crystal violet-staining based assay; format: functional, organism-based; conditions: A549, 72 h
Procedure, shortened: (§2)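 A549 monolayers were infected at 0.01 MOI for 1 h at 37 °C, then washed twice with PBS. Cells were overlaid with 1% agar DMEM containing compound, 2 µg/mL trypsin and 0.3% BSA. Two to three days post-infection, monolayers were fixed and stained with 0.1% crystal violet.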

Influenza A virus [11] = test: Antiviral activity against Influenza A virus (A/Texas/04/2009(H1N1)) infected in human A549 cells assessed as reduction in plaque area after 3 days post infection by crystal violet-staining based assay; format: functional, organism-based; conditions: A549, 72 h; procedure, shortened: as §2
Influenza A virus [12] = test: Antiviral activity against Influenza A virus (A/PR/8/34 (H1N1)) infected in MDCK cells assessed as inhibition of virus yield dosed at -1 to 2 hrs post infection and measured after 24 hrs; format: functional, organism-based; conditions: A/Puerto Rico/8/1934(H1N1)
Procedure, shortened: (§3)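 Confluent MDCK cells were infected with 100 TCID50 virus and adsorbed 1 h at 4 °C (adsorption defined as -1 h), then washed. Compound at 10 µM was present only during the stated interval, then washed out with PBS. Cells were kept in medium with 1.5 µg/mL TPCK-trypsin at 37 °C. After 24 h, plates were freeze-thawed and supernatant yield was titrated by TCID50.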

[13] = target: Hemagglutinin (Influenza A virus (A/Puerto Rico/8/1934(H1N1))) (UniProt P03452); test: Inhibition of Influenza A virus A/PR/8/34 HA1 domain assessed as reduction in virus-induced aggregation of chicken erythrocytes at 0.75 to 1500 uM incubated for 1 hr with virus followed by transfer of compound-virus preparation to chicken erythrocytes solution measured after 40 mins
Procedure, shortened: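 Two-fold serial compound dilutions in PBS were mixed with an equal volume of virus and incubated 1 h. The mixture was added to an equal volume of fresh 0.5% chicken red blood cells in Alsever's solution. After 40 min at room temperature, erythrocyte aggregation was read visually.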

[14] = target: Hemagglutinin (Influenza A virus (A/Puerto Rico/8/1934(H1N1))) (UniProt P03452); test: Inhibition of Influenza A virus A/PR/8/34 HA2-mediated hemolysis preincubated with virus for 30 mins followed by chicken red blood cells addition measured after 30 mins by spectrophotometric analysis
Procedure, shortened: (§4)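 Virus (100 µL) was incubated with two-fold serial compound dilutions in PBS for 30 min at 37 °C. An equal volume of chicken red blood cells in citric acid-sodium citrate (pH 5.0) was added and incubated 30 min at 37 °C, then centrifuged at 400 × g. Supernatant absorbance was read at 540 nm, with mock-infected background subtracted. IC50 is the concentration giving 50% hemolysis inhibition. Two independent experiments were run.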

[15] = target: Hemagglutinin (Influenza A virus (strain A/Aichi/2/1968 H3N2)) (UniProt P03437); test: (§5) Inhibition of Influenza A virus A/Aichi/2/68 (H3N2) HA2-mediated hemolysis preincubated with virus for 30 mins followed by chicken red blood cells addition measured after 30 mins by spectrophotometric analysis; conditions: Influenza A virus (A/Aichi/2/1968(H3N2)); procedure, shortened: as §4
Hemagglutinin = Hemagglutinin (Influenza A virus (strain A/Aichi/2/1968 H3N2), UniProt P03437); test: as §5; set-up: species or system Influenza A virus (A/Aichi/2/1968(H3N2)); procedure, shortened: as §4
Influenza A virus [16] = test: Antiviral activity against Influenza A virus (A/PR/8/34 (H1N1)) infected in MDCK cells assessed as inhibition of virus yield dosed at 0 to 2 hrs post infection and measured after 24 hrs; format: functional, organism-based; conditions: A/Puerto Rico/8/1934(H1N1); procedure, shortened: as §3

Sequence of Hemagglutinin (Influenza A virus (A/Puerto Rico/8/1934(H1N1))) (P03452 whole entry, the tested form may be a part): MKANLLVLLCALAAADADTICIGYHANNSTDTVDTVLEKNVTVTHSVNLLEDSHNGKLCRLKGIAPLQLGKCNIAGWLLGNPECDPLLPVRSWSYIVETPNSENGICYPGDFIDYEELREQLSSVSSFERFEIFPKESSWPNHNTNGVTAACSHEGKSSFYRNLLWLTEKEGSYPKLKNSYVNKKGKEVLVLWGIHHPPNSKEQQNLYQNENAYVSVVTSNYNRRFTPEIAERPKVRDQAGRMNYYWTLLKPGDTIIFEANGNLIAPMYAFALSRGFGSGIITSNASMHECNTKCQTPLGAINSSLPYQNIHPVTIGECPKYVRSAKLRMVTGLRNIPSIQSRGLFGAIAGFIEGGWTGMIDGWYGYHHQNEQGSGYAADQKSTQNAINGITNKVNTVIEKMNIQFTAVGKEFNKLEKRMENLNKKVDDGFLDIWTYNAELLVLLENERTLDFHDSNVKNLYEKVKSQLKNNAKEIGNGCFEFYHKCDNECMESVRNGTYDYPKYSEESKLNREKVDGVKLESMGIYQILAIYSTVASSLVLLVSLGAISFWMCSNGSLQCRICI

Compound: C[C@@H]1C2CC(C[C@H]1NCc1sccc1C1CC1)C2(C)C (single isomer, unassigned)
- EC50 (Influenza A virus [1]): 300 nM
- Activity (Influenza A virus [2]): Active
- Activity (Influenza A virus [3]): Active
- MCC at 48 h [4]: 25 µM
- EC50 (Influenza A virus [5]): 1480 nM
- EC50 (Influenza A virus [6]): 2230 nM
- EC50 (Influenza A virus [7]): 5.38 µM
- EC50 (H3N2 subtype): 4.55 µM
- EC50 (Influenza A virus [8]): 4.58 µM
- EC50 (Influenza A virus [9]): 6.79 µM
- EC50 (Influenza A virus [10]): 340 nM
- EC50 (Influenza A virus [11]): 100 nM
- inhibition (Influenza A virus [12]): Active
- inhibition [13]: inactive
- inhibition [14]: Dose-dependent effect
- inhibition [15]: Dose-dependent effect
- IC50 (Hemagglutinin): 1230 nM
- inhibition (Influenza A virus [16]): Active
